Hits are enriched below; roughly 4.5% of the tested compounds scored in any of these assays.
MrgX1 ag: agonists of human MrgX1 receptor, primary screen, HEK293 cells, Fluo-4 calcium flux | 310,000 compounds, 0.44% hits | Fluo-4 calcium fluorescence, agonist mode; active compounds read high | B-score at 10 µM | AID 588627, 2011;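 active = calcium response B-score plate-corrected fluorescence ratio at least 3 library SD, with starting fluorescence B-score inside 5 SD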
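Material: HEK293 cells stably expressing human MrgX1 receptor | Quantity: 15,000 cells per well | Times: Cells plated overnight, dye loaded 0.5 h 37 °C, 0.5 h room temperature | Measured by: Kinetic Fluo-4 NW fluorescence of intracellular calcium | Control set: Positive and negative controls per plate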
PHOSPHO1 inh: PubChem AID 1565 | inhibition, % at 13.3 µM | recombinant PHOSPHO1, absorbance phosphatase assay | Phosphoethanolamine/phosphocholine phosphatase (Homo sapiens), Q8TCT1 | 290,000 compounds, 1.1% hits; in the data active = inhibition above about 60%
Target sequence (Q8TCT1 whole entry, looked up): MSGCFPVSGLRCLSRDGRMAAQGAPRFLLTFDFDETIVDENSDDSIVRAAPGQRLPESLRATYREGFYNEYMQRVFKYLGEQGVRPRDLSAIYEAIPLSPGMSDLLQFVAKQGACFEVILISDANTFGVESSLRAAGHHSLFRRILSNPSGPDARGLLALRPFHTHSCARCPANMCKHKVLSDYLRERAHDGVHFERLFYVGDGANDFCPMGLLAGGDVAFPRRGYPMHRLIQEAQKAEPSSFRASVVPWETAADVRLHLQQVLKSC
MrgX1 antagonist: antagonists of human MrgX1 receptor, primary screen, HEK293 cells, Fluo-4 calcium flux | Mas-related G-protein coupled receptor member X1 (Homo sapiens), Q96LB2 | BAM8-22 antagonism; active compounds read low | B-score at 10 µM | 310,000 compounds, 1.3% hits | AID 588676, 2011;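 active = calcium-response B-score plate-corrected more than 3 library SD below zero, starting fluorescence within 5 deviations, no agonist response on first addition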;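 also: peak minus trough fluorescence over baseline after final BAM8-22 challenge near maximal dose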
RGS4 inh: RGS4 inhibitors, primary screen, cell-based, HEK293 M3R inducible RGS4, calcium flux; Fluo-4 calcium flux; active compounds read high; triggered by carbachol at its EC20; B-score at 10 µM; 310,000 compounds, 0.45% hits;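 active = B-score, a plate-corrected calcium signal, over three deviations above library mean, with baseline fluorescence within five deviations of library mean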;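 also: RGS4 expression induced by doxycycline in cells with stable M3 receptor; B-score is computed from the integrated fluorescence ratio over baseline after carbachol; higher B-score means a larger calcium signal and so more RGS4 inhibition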
Target sequence (P49798 whole entry, looked up): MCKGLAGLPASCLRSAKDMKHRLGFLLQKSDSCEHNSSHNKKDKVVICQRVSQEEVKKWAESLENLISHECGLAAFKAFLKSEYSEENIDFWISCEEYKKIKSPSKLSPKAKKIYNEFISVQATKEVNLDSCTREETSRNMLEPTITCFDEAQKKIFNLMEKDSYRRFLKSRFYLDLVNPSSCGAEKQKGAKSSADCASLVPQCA
RGS4 act: RGS4 potentiators or activators, primary screen, cell-based, HEK293 M3R inducible RGS4, calcium flux | carbachol calcium flux Fluo4; active compounds read low | B-score at 10 µM | 310,000 compounds, 0.92% hits | AID 463111, 2010;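 active = B-score of the integrated calcium signal more than 4 SD below the library mean, with starting fluorescence not abnormally high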;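 also: negative B-score means reduced calcium response which marks RGS4 activation or potentiation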
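Material: Inducible-RGS4 HEK293 cells carrying M3 receptor; also added: carbachol at ECmax as muscarinic agonist stimulus; incubation: compound preincubation 20 min at room temperature before agonist; signal: Fluo4-AM (2 µM) calcium-flux fluorescence, kinetic read; measure: integrated calcium ratio converted to B score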
MrgX1 PAM: positive allosteric modulators of MrgX1, primary screen, HEK293 cells, Fluo-4 calcium flux; FDSS; active compounds read high; B-score at 10 µM; 310,000 compounds, 0.63% hits; AID 588675, 2011;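 active = plate-corrected calcium response at least 3 library SD above typical, normal starting fluorescence, not activating the receptor alone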;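 also: compound read alongside a low EC10 to EC30 dose of BAM8-22 agonist; peak minus trough fluorescence over baseline measured at the second addition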
RGS4 block valid: enhanced carbachol calcium response, M3R/RGS4 cells, RGS4 inhibitor project, cell-based, validation screen, HEK293 M3R/RGS4, calcium flux; shares compounds with RGS4 inh; carbachol calcium Fluo-4 fluorescence; carbachol added at its EC20; 0 = buffer wells, 100 = carbachol control; calcium response, % at 10 µM; 1,700 compounds, 65% hits; AID 492999, 2010;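 active = duplicate-averaged calcium response above the buffer-only control mean plus 5 SD of those controls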;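 also: integrated fluorescence ratio F max minus min over baseline F0; higher response in RGS4-induced cells means RGS4 inhibition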
RGS4 uninduced: carbachol calcium response in non-induced M3R cells, confirmation, counter-screen for RGS4 inhibitor project, cell-based, HEK293 M3R; shares compounds with RGS4 inh; carbachol calcium Fluo-4; submaximal (EC20) carbachol stimulus; buffer wells 0%, carbachol control wells 100%; activity (percent), % at 10 µM; 1,900 compounds, 20% hits; call rule not given here;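 also: RGS4 induction absent so cells express M3R without RGS4; higher means more calcium signal and flags a non-specific hit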
RGS4 inh ctr2: second counter-screen for RGS4 inhibitors: non-induced cells without carbachol. HEK293 M3R/RGS4 non-induced, Fluo-4 calcium, no carbachol; normalised: buffer wells 0%, carbachol wells 100%. shares compounds with RGS4 inh. calcium response (agonist-mode artifact), % at 10 µM. 1,900 compounds, 22% hits;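 active = duplicate-averaged calcium rise in uninduced cells above buffer wells' mean plus 5 SD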
* hit, by the source's call; i = inactive; nt = no result shown.

SMILES | MrgX1 ag | PHOSPHO1 inh | MrgX1 antagonist | RGS4 inh | RGS4 act | MrgX1 PAM | RGS4 block valid | RGS4 uninduced | RGS4 inh ctr2
Cc1ccc2oc(C(=O)N3CCN(CC(=O)NC(C)C)CC3)c(C)c2c1 | i | 8.5 | i | i | i | i | nt | nt | nt
COc1cc(Cl)c(S(=O)(=O)N2CCCC2)cc1Cl | i | 8.0 | i | i | i | i | nt | nt | nt
COc1ccc(C(c2nnnn2C2CCCCC2)N2CCN(c3ccc(OC)cc3)CC2)cc1 (stereo not drawn) | i | 24.7 | i | i | i | i | nt | nt | nt
Cc1cccn2c(=O)c(C=NCCO)c(Nc3ccc(Cl)cc3)nc12 | i | 11.9 | i | 7.53* | i | i | 11.5%* | i | i
Cc1onc(-c2ccccc2)c1C(=O)OCC(=O)Nc1cc(S(=O)(=O)N2CCOCC2)ccc1Cl | i | 1.1 | i | i | i | i | nt | nt | nt
O=C(/C=C/c1ccco1)Nc1nc(-c2ccccn2)cs1 | i | 8.5 | i | 11.7* | i | i | 22.0%* | i | i
Cc1sc(C(C2C(=O)CC(C)(C)CC2=O)C2C(=O)CC(C)(C)CC2=O)cc1[N+](=O)[O-] | i | 0.9 | i | 24* | i | i | 90.0%* | 49.5%* | 62.0%*
Nc1ccc(C(=O)CC(=O)Nc2ccc(Cl)cc2)cc1 | i | 24.1 | i | i | i | i | nt | nt | nt
O=c1[nH]c(=O)n(Cc2ccco2)c2c1C(C(F)(F)F)(C(F)(F)F)N=C(c1ccc(F)cc1)N2 | i | -2.1 | i | i | i | i | i | i | i
Cc1ccc(-n2c(C)cc(C(=O)COc3c(CO)cc(F)cc3CO)c2C)cc1C | i | 3.1 | i | i | i | i | nt | nt | nt
CC1CCC(C(C)C)C(OC(=O)CSc2nc(N)cc(=O)[nH]2)C1 (stereo not drawn) | i | -4.2 | i | i | i | i | nt | nt | nt
COCCNC(=O)c1cn(Cc2c(F)cccc2Cl)nn1 | i | 40.8 | i | i | i | i | nt | i | i
O=C1CCCC2=C1C(c1ccc(Cl)cc1)n1c(s/c(=C\c3ccc4ccncc4c3)c1=O)=N2 (stereo not drawn) | i | 10.9 | i | 13.6* | i | i | 42.0%* | i | 196.0%*
O=[N+]([O-])c1ccc(N2CCCCC2)cc1N1CCOCC1 | i | 3.9 | i | i | i | i | nt | nt | nt
O=C(OCc1ccccc1F)c1cnc(Cl)c(Cl)c1 | i | 32.3 | i | i | i | i | nt | nt | nt
COc1ccc(S(=O)(=O)N2CCCOC2CNC(=O)C(=O)NC2CCCC2)cc1 (stereo not drawn) | i | 9.8 | i | i | i | i | i | i | i
CCCCC1=CC2=C(c3ccco3)C(=O)C(C)(OC(=O)c3ccc(OC)cc3)C(=O)C2=CN1CC1CC1 (stereo not drawn) | i | 30.9 | i | i | i | i | i | i | i
COc1ccc2[nH]c(=O)c(CN(Cc3cccs3)C(=S)Nc3cccc(C)c3)cc2c1 | i | -8.8 | i | i | i | i | nt | nt | nt
CCOCCCNC(=S)N(CCO)Cc1cc2cc3c(cc2[nH]c1=O)OCCO3 | i | -24.0 | i | i | i | i | i | i | i
COc1cc(C(=O)O)ccc1OCc1c(C)noc1C | i | -4.4 | i | i | i | i | nt | nt | nt
O=C1C=CC(O)(c2cc(=O)c3c(O)cc(O)cc3o2)C=C1 | i | 23.1 | i | 26.2* | i | i | 78.5%* | 30.5%* | i
CCCCC1=CC2=C(c3ccco3)C(=O)C(C)(OC(=O)c3ccc(OC)cc3)C(=O)C2=CN1Cc1ccco1 (stereo not drawn) | i | 22.1 | -4.63* | i | i | i | i | i | i
COC(=O)Cc1ccc(NC(=S)N2CCN(CCO)CC2)cc1 | i | nt | i | i | i | i | nt | nt | nt
Cc1ccccc1NC(=O)c1cc[n+]([O-])cc1 | i | -5.0 | i | i | i | i | nt | nt | nt
CC(=O)/C(=N/Nc1cccc(C)c1)N1CCOCC1 | i | 92.4* | i | 18* | i | i | 10.0%* | 57.5%* | i
SMILES | MrgX1 ag | PHOSPHO1 inh | MrgX1 antagonist | RGS4 inh | RGS4 act | MrgX1 PAM | RGS4 block valid | RGS4 uninduced | RGS4 inh ctr2
O=C(/C=C/c1cccnc1)c1ccccc1O | i | 34.7 | i | 8.84* | i | i | 37.0%* | 63.0%* | 8.5%*
COc1ccc(C(=O)c2sc(Nc3ccccc3F)nc2N)cc1 | i | 27.0 | i | i | i | i | nt | i | i
CCN(CC(=O)NCc1cccs1)C(=O)c1ccc(S(=O)(=O)Nc2ccccc2C)cc1 | i | nt | i | i | i | i | nt | nt | nt
CN(C)C(=O)COc1ccc(C(=O)/C=C/c2cccnc2)cc1 | i | 31.9 | i | 5.59* | i | 6.85* | 17.0%* | i | i
CCC1(C)Cc2ccccc2-c2nc(NCCO)[nH]c(=O)c21 (stereo not drawn) | i | 0.3 | i | 7.96* | i | i | 20.5%* | i | i
Cc1ccc(C2CC(c3cccs3)=NN2S(=O)(=O)c2ccc(C)cc2)cc1 (stereo not drawn) | i | 0.3 | i | i | i | i | nt | i | 31.5%*
CCOC(=O)C1=C(C)NC(=S)NC1c1ccc(OCC(=O)N2CCCCCC2)c(OC)c1 (stereo not drawn) | i | 40.0 | i | i | i | i | nt | nt | nt
CCOC(=O)C1(CC2CCCCO2)CCN(C(=O)Nc2ccc(C(=O)OC)cc2)CC1 (stereo not drawn) | i | -16.9 | i | i | i | i | nt | nt | nt
Cc1nonc1NC(=O)OC1CCCCC1 | i | -119.1 | i | i | i | i | nt | nt | nt
CCOc1ccc(CCNC(=O)c2cn(C)c3ccc(S(=O)(=O)N4CCOCC4)cc3c2=O)cc1OCC | i | 12.1 | i | i | i | i | nt | nt | nt
COc1ccccc1NC(=O)CSc1nc(N)c(C#N)cc1C#N | i | -42.1 | i | i | i | i | nt | nt | nt
COc1cc(/C=C2/NC(=O)N(c3cccc(Cl)c3)C2=O)ccc1O | i | 36.8 | i | i | i | i | nt | nt | nt
